Assay results from ChEMBL document CHEMBL1681759, “Synthesis and biological evaluation of benzimidazole-5-carbohydrazide derivatives as antimalarial, cytotoxic and antitubercular agents” (Bioorg Med Chem, 2011).
Values after ≈ are worked out from the molar mass of the structure shown.

Tests used:
[1] = system: DU-145; assay: Cytotoxicity against human DU145 cells assessed as growth inhibition after 48 hrs by sulforhodamine B assay; type: functional; conditions: DU-145, 48 h
In short: (§1)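 Cells were exposed to serial compound dilutions in 96-well plates for 48 h at 37 °C alongside solvent controls. Growth was read colorimetrically by sulforhodamine B. GI50 is the concentration giving a 50% reduction in absorbance versus solvent-treated controls, derived by linear regression.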

[2] = system: Mycobacterium tuberculosis; assay: Antimycobacterial activity against Mycobacterium tuberculosis H37Rv after 5 days by tetrazolium microplate assay; type: functional; conditions: 120 h
In short: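 Tetrazolium microplate assay run in 7H9GC broth. DMSO stocks (4 mg/mL) were diluted to final 0.4–25 µg/mL. Isoniazid (0.125–32 µg/mL) and rifampin (0.063–16 µg/mL) were positive controls; inoculum-only and DMSO controls were included. Plates were incubated 5 days at 37 °C, then an MTT-Tween 80 mix was added and incubation continued 24 h at 37 °C. Run in triplicate. MIC = lowest concentration preventing the yellow-to-purple colour change.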

[3] = Cytotoxicity against mouse 3T3 cells assessed as growth inhibition after 48 hrs by sulforhodamine B assay; type: cell-based; conditions: NIH3T3 cells; in short: as §1
[4] = system: MCF7; assay: Cytotoxicity against human MCF7 cells assessed as growth inhibition after 48 hrs by sulforhodamine B assay; type: functional; conditions: MCF7, 48 h; in short: as §1
[5] = Cytotoxicity against african green monkey Vero cells assessed as growth inhibition after 48 hrs by sulforhodamine B assay; type: cell-based; conditions: chlorocebus sabaeus; in short: as §1
[6] = system: Plasmodium berghei; assay: Antimalarial activity against chloroquine-susceptible Plasmodium berghei ANKA infected in Balb-C mouse; type: functional, organism-based
In short: (§2)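 Balb-C mice (18–23 g, n = 6) were infected iv in the caudal vein with 10⁶ P. berghei ANKA-infected RBCs. Dosing started 2 h post-infection: 20 mg/kg ip once daily for 4 days, DMSO stock diluted in Saline-Tween 20 (2%). Chloroquine 25 mg/kg served as positive control; untreated mice were controls. Parasitemia was read on day 4 from Giemsa smears, and survival days were recorded.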

[7] = system: HT-29; assay: Cytotoxicity against human HT-29 cells assessed as growth inhibition after 48 hrs by sulforhodamine B assay; type: functional; conditions: HT-29, 48 h; in short: as §1
[8] = Inhibition of beta-hematin formation assessed as inhibition of […] polymerization at […] after 48 hrs; type: functional
In short: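 Hemin chloride (50 µL, 4 mM in DMSO) was mixed in triplicate with compound in DMSO; water or DMSO served as controls. Reaction was started with acetate buffer (0.2 M, pH 4.4) and run 37 °C for 48 h. The pellet was DMSO-washed twice, dissolved in 0.2 N NaOH, diluted 1:2 in 0.1 N NaOH, and read at 405 nm as % inhibition of FP polymerization.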

[9] = system: NCI-H460; assay: Cytotoxicity against human H460 cells assessed as growth inhibition after 48 hrs by sulforhodamine B assay; type: functional; conditions: NCI-H460, 48 h; in short: as §1
[10] = system: Plasmodium berghei; assay: Antimalarial activity against chloroquine-susceptible Plasmodium berghei ANKA infected in Balb-C mouse assessed as inhibition parasitemia at 20 mg/kg, ip qd for 4 days […]; type: functional; conditions: 96 h, route intraperitoneal; in short: as §2
[11] = system: K562; assay: Cytotoxicity against human K562 cells assessed as growth inhibition after 48 hrs by sulforhodamine B assay; type: functional; conditions: K562, 48 h; in short: as §1
[12] = system: Plasmodium berghei; assay: Antimalarial activity against chloroquine-susceptible Plasmodium berghei ANKA infected in Balb-C mouse assessed as mouse survival days at 20 mg/kg, ip qd for 4 days […] relative to untreated control; type: functional; conditions: route intraperitoneal
[13] = system: M14; assay: Cytotoxicity against human M14 cells assessed as growth inhibition after 48 hrs by sulforhodamine B assay; type: functional; conditions: M14, 48 h; in short: as §1
[14] = system: Plasmodium berghei; assay: Antimalarial activity against chloroquine-susceptible Plasmodium berghei ANKA assessed as inhibition of trophozoite extract-mediated mouse hemoglobin hydrolysis at 10 mM after 18 hrs by SDS-PAGE; type: functional
In short: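 Trophozoite extract came from P. berghei-infected mouse blood at 30–50% parasitemia: RBCs percoll-purified (80–70%), saponin-lysed, then freeze–thawed three times. Substrate was native haemoglobin from uninfected mouse erythrocytes lysed in water. The mix held GSH and acetate buffer (0.2 M, pH 5.4). Compound was added in DMSO and incubated 37 °C, 18 h. Reactions were stopped with reduced sample buffer.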

Row | SMILES | GI50 [1] | MIC [2] | GI50 at 48 h [3] | GI50 [4] | GI50 at 48 h [5] | IC50 [6] | GI50 [7] | inhibition [8] | GI50 [9] | inhibition in vivo at 20 mg/kg [10] | GI50 [11] | Survival [12] | GI50 [13] | inhibition at 10000 µM [14]
1 | O=C(O)c1ccc2[nH]c(-c3ccc([N+](=O)[O-])o3)nc2c1 | 125 µg/mL (≈ 458 µM) | > 25 µg/mL | 62.5 µg/mL (≈ 229 µM) | > 250 µg/mL | > 250 µg/mL | 8.43 µM | 250 µg/mL (≈ 915 µM) | 95.4% | 125 µg/mL (≈ 458 µM) | 4.02% | 250 µg/mL (≈ 915 µM) | 17 days | 250 µg/mL (≈ 915 µM) | 0%
2 | COc1cccc(C(=O)NNC(=O)c2ccc3[nH]c(-c4ccc([N+](=O)[O-])s4)nc3c2)c1 | 62.5 µg/mL (≈ 143 µM) | > 25 µg/mL | 15.6 µg/mL (≈ 35.7 µM) | 15.6 µg/mL (≈ 35.7 µM) | > 250 µg/mL | 24.5 µM | 31.2 µg/mL (≈ 71.4 µM) | 61.6% | 62.5 µg/mL (≈ 143 µM) | 24.8% | 15.6 µg/mL (≈ 35.7 µM) | 10.6 days | 15.6 µg/mL (≈ 35.7 µM) | 13.4%
